The species entered for assay [1] is Rattus norvegicus. In words: Inhibition of hexarelin-stimulated cumulative food intake per 100 g body weight of Sprague-Dawley rat at 160 ug after 6 hrs. It is filed as functional. The gist of the method: (§1)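 Young-adult male rats (125–150 g), singly housed, acclimated and trained. Compound given sc at time −10 min (0, 20, 80, 160 or 320 μg/kg), then hexarelin 80 μg/kg sc at time 0. Rats returned to home cages with a known amount of chow. Cumulative intake recorded as g food/100 g body weight at 2 h and 6 h.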

For assay [2], the target named is T1, Growth hormone secretagogue receptor type 1 (Homo sapiens, UniProt Q92847). In words: Activity at human GHS1a receptor expressed in CHO cells assessed as accumulation of intracellular calcium level at 10 uM relative to ghrelin. Type of assay: functional, cell-based. In a few lines: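 CHO cells transiently electroporated with hGHS-R1a, loaded 24 h later with 1 μM Fluo-4AM (1 h, 37 °C, dark), then de-esterified 30 min at room temperature. Fluorescence (ex 485/em 525 nm) recorded over 60 s, compound at 10 μM added at 15 s. Triplicates, at least two independent experiments. Response expressed as percent of maximum with 0.1 μM ghrelin.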

Assay [3] deals with T1, Growth hormone secretagogue receptor type 1. As to the kind of experiment: Displacement of [125I]His9-ghrelin from human cloned GHS1a receptor expressed in LLC PK1 cells. It is filed as cell-based. For orientation: In a radioligand displacement assay an active substance lowers the binding of a labelled ligand.
The species named for assay [4] is Rattus norvegicus. In words: Effect on cumulative food intake per 100 g body weight of Sprague-Dawley rat at 160 ug after 2 hrs. Type of assay: functional. The gist of the method:
(§2)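 Young-adult male rats (125–150 g), singly housed, acclimated 1 week and trained daily for a further week. Test compound given sc at 160 μg/kg mid-morning, then returned to cages with a known amount of chow. Cumulative intake recorded at 2 or 6 h as g food/100 g body weight.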

The species named for assay [5] is Rattus norvegicus. In words: Effect on cumulative food intake per 100 g body weight of Sprague-Dawley rat at 160 ug after 6 hrs. It is filed as functional. The gist of the method: as §2
Assay [6] is filed under the species Rattus norvegicus. As to the kind of experiment: Inhibition of hexarelin-stimulated cumulative food intake per 100 g body weight of Sprague-Dawley rat at 160 ug after 2 hrs. Type of assay: functional. The gist of the method: as §1
Assay [7] concerns the target T1, Growth hormone secretagogue receptor type 1. In words: Agonist activity at human GHS1a receptor expressed in CHO cells assessed as accumulation of intracellular calcium level. Type of assay: functional, cell-based. In a few lines: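 Fluo-4AM calcium assay in CHO cells transiently expressing hGHS-R1a. Fluorescence recorded at ex 485/em 525 nm over 60 s after automated addition of increasing agonist concentrations. EC50 taken from the dose-response curve.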
A general note: A change in cytosolic calcium serves as a functional read-out for many receptors and channels.

The target is the same in assay [8]. As to the kind of experiment: Antagonist activity at human GHS1a receptor expressed in CHO cells assessed as accumulation of intracellular calcium level. It is filed as functional, cell-based.

Bounds are passed on as bounds.

T1 sequence (Q92847 whole entry): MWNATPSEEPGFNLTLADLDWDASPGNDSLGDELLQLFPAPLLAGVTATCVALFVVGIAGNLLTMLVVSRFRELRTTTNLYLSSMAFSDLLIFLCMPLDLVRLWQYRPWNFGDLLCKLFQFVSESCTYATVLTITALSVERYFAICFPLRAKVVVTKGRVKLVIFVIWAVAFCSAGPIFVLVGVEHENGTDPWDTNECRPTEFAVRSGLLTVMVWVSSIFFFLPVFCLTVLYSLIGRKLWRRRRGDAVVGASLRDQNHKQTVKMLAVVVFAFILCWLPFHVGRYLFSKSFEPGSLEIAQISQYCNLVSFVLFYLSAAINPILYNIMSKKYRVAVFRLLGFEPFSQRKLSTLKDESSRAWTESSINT

What is called IC50 is the concentration needed to halve the response being measured. Lower therefore signals higher potency. Broadly, the EC50 is the concentration that produces a half-maximal response. With `O=C(N[C@H](Cc1c[nH]c2ccccc12)c1nnc(CCc2c[nH]c3ccccc23)n1Cc1ccccc1)C1CCNCC1`, the Activity in assay [1] was found to be 0.6 g; in assay [2], 75%; in assay [4], 0.01 g; in assay [5], 0.11 g; in assay [6] it was 0.38 g. For the same compound, the IC50 in assay [3] is 24 nM. Besides, in assay [7], the 50% effective concentration (EC50) is 5.4 nM.
What is called Kb is the affinity of an antagonist, worked out from how it opposes an agonist. As for `COc1ccc(Cn2c(CCc3c[nH]c4ccccc34)nnc2[C@@H](Cc2c[nH]c3ccccc23)NC(=O)[C@H]2CCCCN2)cc1`, in assay [8], the Kb amounted to 8 nM. Besides, the Activity in assay [1] worked out at 1.68 g; in assay [2], 0%; in assay [4], 0.04 g; in assay [5], 0.06 g; in assay [6], 1.25 g.
As to `CCc1ccc(-n2c(CCc3c[nH]c4ccccc34)nnc2[C@@H](Cc2c[nH]c3ccccc23)NC(=O)[C@@H]2CCCN2)cc1`, the Activity in assay [2] was 5%. Also, in assay [3], the IC50 was determined as 350 nM.
With `COc1ccc(Cn2c(CCc3c[nH]c4ccccc34)nnc2[C@@H](Cc2c[nH]c3ccccc23)NC(=O)[C@@H]2CCCN2)cc1`, the Kb in assay [8] worked out at 6 nM. Also, the Activity in assay [1] is 0.48 g; in assay [2], 2%; in assay [4], 0.05 g; in assay [5] it was 0.2 g; in assay [6], 0.44 g.
As to `COc1ccc(Cn2c(CCc3ccccc3)nnc2[C@@H](Cc2c[nH]c3ccccc23)NC(=O)[C@@H]2CCCNC2)cc1`, the Activity in assay [2] is 89%. In assay [7], the concentration giving a half-maximal response (EC50) stood at 36 nM.
Turning to `COc1ccc(Cn2c(CCc3c[nH]c4ccccc34)nnc2[C@@H](Cc2c[nH]c3ccccc23)NC(=O)[C@H]2CCCNC2)cc1`, the Activity turned out to be 0.76 g in assay [1]; 111% in assay [2]; 0.01 g in assay [4]; 0.06 g in assay [5]; 0.62 g in assay [6]. The EC50 in assay [7] is 2.5 nM.
For the compound `COc1ccc(Cn2c(CCc3ccccc3)nnc2[C@@H](Cc2c[nH]c3ccccc23)NC(=O)CN)c(OC)c1`, the Activity in assay [1] worked out at 1.48 g; in assay [2], 0%; in assay [4], 0.01 g; in assay [5] it was 0.08 g; in assay [6], 1.26 g. Moreover, in assay [3], the half-inhibitory concentration (IC50) stood at 154 nM.
Regarding `COc1ccc(Cn2c(CCc3ccccc3)nnc2[C@@H](Cc2c[nH]c3ccccc23)NC(=O)[C@@H]2CCCCN2)c(OC)c1`, in assay [2], the Activity amounted to 0%. The same compound came in with an IC50 in assay [3] of 134 nM.
Consider `COc1ccc(Cn2c(CCc3ccccc3)nnc2[C@@H](Cc2c[nH]c3ccccc23)NC(=O)C2CCCCN2)cc1` (single isomer, unassigned), for which the Activity in assay [1] was determined as 0.56 g; in assay [2], 3%; in assay [4], 0.01 g; in assay [5], 0.01 g; in assay [6] it was 0.06 g.
For `O=C(N[C@H](Cc1c[nH]c2ccccc12)c1nnc(CCc2c[nH]c3ccccc23)n1Cc1ccccc1)[C@H]1CCCNC1`, the Activity in assay [1] was 0.62 g; in assay [2], 50%; in assay [4] it was 0.52 g; in assay [5], 0.6 g; in assay [6], 0.16 g. In assay [3], this compound gave an IC50 of 13 nM. Besides, the EC50 in assay [7] is 9.9 nM.
In the case of `CCc1ccc(-n2c(CCc3c[nH]c4ccccc34)nnc2[C@@H](Cc2c[nH]c3ccccc23)NC(=O)CN)cc1`, the Activity in assay [2] was 4%. The compound also displayed a 50% inhibitory concentration (IC50) in assay [3] greater than 1000 nM.
For the compound `Cc1ncccc1-n1c(CCc2ccccc2)nnc1[C@@H](Cc1c[nH]c2ccccc12)NC(=O)C1CCNCC1`, the Activity in assay [2] is 78%. Besides, the IC50 in assay [3] was greater than 1000 nM.
Consider `COc1ccc(Cn2c(CCc3c[nH]c4ccccc34)nnc2[C@@H](Cc2c[nH]c3ccccc23)NC(=O)CN)c(OC)c1`, for which, in assay [8], the Kb came to 27 nM. Also, the Activity in assay [1] was 0.74 g; in assay [2] it was 0%; in assay [4] it was 0.01 g; in assay [5], 0.01 g; in assay [6] it was 0.39 g.
As for `O=C(N[C@H](Cc1c[nH]c2ccccc12)c1nnc(CCc2c[nH]c3ccccc23)n1-c1ccccc1)C1CCNCC1`, in assay [2], the Activity is 100%. Further, the EC50 in assay [7] came out at 2.3 nM.
With `NCC(=O)N[C@H](Cc1c[nH]c2ccccc12)c1nnc(CCc2ccccc2)n1-c1ccccc1`, the Activity in assay [2] was 7%. Besides, in assay [3], the IC50 was greater than 1000 nM.
On to `COc1ccc(Cn2c(CCc3c[nH]c4ccccc34)nnc2[C@@H](Cc2c[nH]c3ccccc23)NC(=O)C2CCNCC2)cc1`, for which the Activity was 1.05 g in assay [1]; 93% in assay [2]; 0.01 g in assay [4]; 0.37 g in assay [5]; 0.4 g in assay [6]. Also, the EC50 in assay [7] was found to be 3 nM.
For the compound `COc1ccc(Cn2c(CCc3c[nH]c4ccccc34)nnc2[C@@H](Cc2c[nH]c3ccccc23)NC(=O)C(C)(C)N)cc1`, in assay [8], the Kb is 4 nM. Also, the Activity in assay [2] was found to be 9%.
With `CCc1ccc(-n2c(CCc3c[nH]c4ccccc34)nnc2[C@@H](Cc2c[nH]c3ccccc23)NC(=O)C2CCNCC2)cc1`, the Activity in assay [2] stood at 100%. Moreover, in assay [3], the IC50 was found to be 96 nM. Further, in assay [7], the EC50 was found to be 15 nM.
Regarding `COc1ccc(Cn2c(CCc3ccccc3)nnc2[C@@H](Cc2c[nH]c3ccccc23)NCCN)c(OC)c1`, the Activity in assay [2] was 59%. Also, in assay [7], the EC50 turned out to be 279 nM.
As for `COc1ccc(Cn2c(CCc3ccccc3)nnc2[C@@H](Cc2c[nH]c3ccccc23)NC(=O)[C@@H]2C[C@@H](O)CN2)cc1`, the Activity was 0.35 g in assay [1]; 87% in assay [2]; 0.01 g in assay [4]; 0.01 g in assay [5]; 0.02 g in assay [6]. In assay [3], this compound returned an IC50 of 173 nM.
As to `COc1ccc(Cn2c(CCc3c[nH]c4ccccc34)nnc2[C@@H](Cc2c[nH]c3ccccc23)NC(=O)[C@H]2CCCNC2)c(OC)c1`, the Activity in assay [1] stood at 0.65 g; in assay [2], 48%; in assay [4], 0.01 g; in assay [5], 0.01 g; in assay [6], 0.33 g. The same compound had an IC50 in assay [3] of 6.5 nM. In addition, the concentration for a half-maximal effect (EC50) in assay [7] came to 5.3 nM.
For `CCc1ccc(Cn2c(CCc3ccccc3)nnc2[C@@H](Cc2c[nH]c3ccccc23)NC(=O)CN)cc1`, the Activity in assay [1] came out at 0.81 g; in assay [2], 0%; in assay [4], 0.01 g; in assay [5], 0.03 g; in assay [6], 0.79 g. The 50% inhibitory concentration (IC50) in assay [3] was found to be 759 nM.
`CCc1ccc(Cn2c(CCc3ccccc3)nnc2[C@@H](Cc2c[nH]c3ccccc23)NC(=O)C2CCNCC2)cc1`: the Activity in assay [1] is 1.66 g; in assay [2], 101%; in assay [4], 0.03 g; in assay [5], 0.35 g; in assay [6], 1.4 g. Moreover, the EC50 in assay [7] is 7.7 nM.
Turning to `COc1ccc(Cn2c(CCC3C=Nc4ccccc43)nnc2[C@@H](Cc2c[nH]c3ccccc23)NC(=O)CN)cc1` (some centres undefined), in assay [2], the Activity came out at 2%. Also, the IC50 in assay [3] turned out to be 138 nM.
Turning to `COc1ccc(Cn2c(CCc3c[nH]c4ccccc34)nnc2[C@@H](Cc2c[nH]c3ccccc23)NC(=O)C2CCNCC2)c(OC)c1`, the Activity in assay [1] is 0.86 g; in assay [2], 77%; in assay [4] it was 0.01 g; in assay [5], 0.01 g; in assay [6], 0.11 g. For the same compound, in assay [7], the EC50 came to 0.6 nM.
With `COc1ccc(Cn2c(CCc3c[nH]c4ccccc34)nnc2[C@@H](Cc2c[nH]c3ccccc23)NC(=O)[C@@H]2CCCN2)c(OC)c1`, the Kb in assay [8] was found to be 11 nM. The Activity in assay [2] turned out to be 0%. In assay [3], this compound showed a half-inhibitory concentration (IC50) of 5.6 nM.
With `CC(C)(N)C(=O)N[C@H](Cc1c[nH]c2ccccc12)c1nnc(CCc2c[nH]c3ccccc23)n1Cc1ccccc1`, in assay [2], the Activity came out at 73%.
As for `CCc1ccc(Cn2c(CCc3ccccc3)nnc2[C@@H](Cc2c[nH]c3ccccc23)NC(=O)[C@H]2CCCNC2)cc1`, in assay [2], the Activity came out at 11%. This compound also gave an IC50 in assay [3] of 130 nM.
With `COc1ccc(-n2c(CCc3ccccc3)nnc2[C@@H](Cc2c[nH]c3ccccc23)NC(=O)CN)c(OC)c1`, the Activity in assay [2] worked out at 27%. The IC50 in assay [3] was greater than 1000 nM.
Turning to `COc1ccc(Cn2c(CCc3ccccc3)nnc2[C@@H](Cc2c[nH]c3ccccc23)NC(=O)[C@H]2CCCNC2)cc1`, the antagonist equilibrium constant (Kb) in assay [8] was 10 nM. Besides, the Activity in assay [2] turned out to be 20%.
